# Assay results taken from ChEMBL document CHEMBL2176916, “Mimicking the intramolecular hydrogen bond: synthesis, biological evaluation, and molecular modeling of benzoxazines and quinazolines as potential antimalarial agents” (J Med Chem, 2012).
# Calls of active or inactive are those of the source. No cut-off for these calls is given here.
# System: Plasmodium falciparum
# Assay: Antiplasmodial activity against chloroquine-sensitive Plasmodium falciparum D10 infected in human RBCs after 72 hrs by parasite lactate dehydrogenase assay
# Assay type: functional, organism-based
# Conditions: D10, 72 h
# Outline: (§1)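 Asynchronous cultures (parasitemia 1−1.5%, 1% final hematocrit) in human type A-positive RBCs, RPMI 1640 with 1% AlbuMax, hypoxanthine, Hepes and glutamine. Exposed to serial dilutions (DMSO <1% final) for 72 h at 37 °C under 1% O₂/5% CO₂/94% N₂. Growth read as pLDH activity at OD₆₅₀ (modified Makler method).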
row,SMILES,IC50 [µM]
1,Clc1ccc2c(Nc3ccc4c(c3)NCN(Cc3ccccc3)C4)ccnc2c1,0.053
2,Clc1ccc2c(Nc3ccc4c(c3)OCN(Cc3ccccc3)C4)ccnc2c1,0.038
3,O=C1c2ccc(Nc3ccnc4cc(Cl)ccc34)cc2NCN1Cc1ccccc1,> 1
4,CCN(CC)Cc1cc(Nc2ccnc3cc(Cl)ccc23)ccc1O.Cl,0.025
5,CCCn1cnc2cc(Nc3ccnc4cc(Cl)ccc34)ccc2c1=O,> 1

# System: not listed separately
# Assay: Aqueous solubility of the compound in water at pH 7.4 after 24 hrs
# Assay type: physicochemical
# Conditions: buffer, pH 7.4, 24 h; BLD = below limit of detection
# Outline: (§2)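 Prepared from 10 mM DMSO stock as 250 μM in 50 mM acetic acid (pH 3) or 50 mM ammonium acetate (pH 7.4), 2.5% DMSO final, in filter plates. Filtrate diluted 1:2 and run on UPLC/UV/TOF-MS at 254 nm. Solubility from sample UV area versus a 250 μM standard in acetonitrile/buffer.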
row,SMILES,solubility
1,Clc1ccc2c(Nc3ccc4c(c3)NCN(Cc3ccccc3)C4)ccnc2c1,BLD

# System: not listed separately
# Assay: Chemical stability of the compound at pH 7.4 at 37 degC measured for 24 hrs by NMR analysis
# Assay type: physicochemical
# Conditions: buffer, pH 7.4, 24 h
row,SMILES,Stability
1,Clc1ccc2c(Nc3ccc4c(c3)NCN(Cc3ccccc3)C4)ccnc2c1,Stable

# System: not listed separately
# Assay: Cytotoxicity against mouse NIH/3T3 cells assessed as cell viability after 24 hrs by neutral red uptake assay
# Assay type: cell-based, NIH3T3
# Conditions: read-out: TC50
# Outline: (§3)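 NIH3T3 cells grown in DMEM and HepG2 in EMEM, both with 10% FCS, glutamine/penicillin/streptomycin and non-essential amino acids, 37 °C, 5% CO₂. Cells trypsinized at confluence and resuspended. Viability by neutral red uptake after 24 h exposure. Student's t test, p < 0.05.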
row,SMILES,CC50 at 24 h [µM]
1,CCN(CC)CCCC(C)Nc1ccnc2cc(Cl)ccc12 (stereo not drawn) [CHLOROQUINE],> 80
2,Clc1ccc2c(Nc3ccc4c(c3)NCN(Cc3ccccc3)C4)ccnc2c1,40
3,Clc1ccc2c(Nc3ccc4c(c3)OCN(Cc3ccccc3)C4)ccnc2c1,40

# System: not listed separately
# Assay: Cytotoxicity against human HepG2 cells assessed as cell viability after 24 hrs by neutral red uptake assay
# Assay type: cell-based
# Conditions: read-out: TC50
# Outline: as §3
row,SMILES,CC50 at 24 h [µM]
1,CCN(CC)CCCC(C)Nc1ccnc2cc(Cl)ccc12 (stereo not drawn) [CHLOROQUINE],31
2,Clc1ccc2c(Nc3ccc4c(c3)NCN(Cc3ccccc3)C4)ccnc2c1,25
3,Clc1ccc2c(Nc3ccc4c(c3)OCN(Cc3ccccc3)C4)ccnc2c1,15

# System: not listed separately
# Assay: Chemical stability of the compound at pH 2 at 37 degC measured for 24 hrs by NMR analysis
# Assay type: physicochemical
# Conditions: buffer, pH 2, 24 h
row,SMILES,Stability
1,Clc1ccc2c(Nc3ccc4c(c3)NCN(Cc3ccccc3)C4)ccnc2c1,Stable

# Biological target: T1, Chloroquine resistance transporter (Plasmodium falciparum) (UniProt Q9N623)
# T1 sequence (whole entry): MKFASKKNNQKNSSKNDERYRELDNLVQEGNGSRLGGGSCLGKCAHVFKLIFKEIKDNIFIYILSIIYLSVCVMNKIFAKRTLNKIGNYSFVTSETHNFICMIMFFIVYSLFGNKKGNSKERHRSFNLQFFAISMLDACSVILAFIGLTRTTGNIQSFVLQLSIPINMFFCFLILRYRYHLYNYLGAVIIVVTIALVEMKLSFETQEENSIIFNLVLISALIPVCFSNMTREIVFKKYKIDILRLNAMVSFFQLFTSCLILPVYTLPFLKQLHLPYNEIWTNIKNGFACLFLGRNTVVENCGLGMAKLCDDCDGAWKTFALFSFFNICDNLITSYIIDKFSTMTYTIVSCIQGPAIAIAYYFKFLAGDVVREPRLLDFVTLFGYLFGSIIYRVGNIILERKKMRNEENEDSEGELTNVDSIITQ
# Assay: Inhibition of chloroquine-resistant Plasmodium falciparum Dd2 CRT expressed in Xenopus laevis oocytes assessed as reduction in [3H]-chloroquine uptake at 100 uM after 1.5 to 2 hrs
# Assay type: cell-based
# Conditions: Oocyte
# Outline: (§4)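 Oocytes injected with Dd2 or D10 PfCRT cRNA (20 ng per oocyte). Compound at 100 μM extracellular. [³H]CQ (0.3 μM) uptake measured 3−5 days post-injection over 1.5−2 h at 27.5 °C, in pH 6.0 medium containing 15 μM unlabeled CQ. 10 oocytes per treatment, five experiments. Compared by ANOVA with Tukey's test.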
row,SMILES,inhibition
1,Clc1ccc2c(Nc3ccc4c(c3)NCN(Cc3ccccc3)C4)ccnc2c1,Active

# Biological target: T1, Chloroquine resistance transporter (Plasmodium falciparum)
# Assay: Inhibition of chloroquine-sensitive Plasmodium falciparum D10 CRT expressed in Xenopus laevis oocytes assessed as [3H]-chloroquine uptake at 100 uM after 1.5 to 2 hrs
# Assay type: cell-based
# Conditions: Oocyte
# Outline: as §4
row,SMILES,inhibition
1,Clc1ccc2c(Nc3ccc4c(c3)NCN(Cc3ccccc3)C4)ccnc2c1,inactive

# System: Plasmodium falciparum
# Assay: Antiplasmodial activity against chloroquine-resistant Plasmodium falciparum W2 infected in human RBCs after 72 hrs by parasite lactate dehydrogenase assay
# Assay type: functional, organism-based
# Conditions: W2, 72 h
# Outline: as §1
row,SMILES,IC50 [µM]
1,Clc1ccc2c(Nc3ccc4c(c3)NCN(Cc3ccccc3)C4)ccnc2c1,0.067
2,Clc1ccc2c(Nc3ccc4c(c3)OCN(Cc3ccccc3)C4)ccnc2c1,0.031
3,O=C1c2ccc(Nc3ccnc4cc(Cl)ccc34)cc2NCN1Cc1ccccc1,> 1
4,CCN(CC)Cc1cc(Nc2ccnc3cc(Cl)ccc23)ccc1O.Cl,0.019
5,CCCn1cnc2cc(Nc3ccnc4cc(Cl)ccc34)ccc2c1=O,> 1

# System: not listed separately
# Assay: Aqueous solubility of the compound in water at pH 3 after 24 hrs
# Assay type: physicochemical
# Conditions: not given
# Outline: as §2
row,SMILES,solubility at 24 h [µM]
1,Clc1ccc2c(Nc3ccc4c(c3)NCN(Cc3ccccc3)C4)ccnc2c1,122

# System: not listed separately
# Assay: Chemical stability of the compound at pH 7.4 at 37 degC by NMR analysis
# Assay type: physicochemical
# Conditions: buffer
row,SMILES,Stability
1,Clc1ccc2c(Nc3ccc4c(c3)OCN(Cc3ccccc3)C4)ccnc2c1,Stable

# System: not listed separately
# Assay: Chemical stability of the compound at pH 2 at 37 degC after 1 hr by NMR analysis
# Assay type: physicochemical
# Conditions: buffer, pH 2, 1 h
row,SMILES,Stability
1,Clc1ccc2c(Nc3ccc4c(c3)OCN(Cc3ccccc3)C4)ccnc2c1,Unstable

# Biological target: T2, Chloroquine resistance transporter (Plasmodium falciparum, UniProt Q9N623)
# T2 sequence (Q9N623 whole entry): T1 sequence (whole entry)
# Assay: Inhibition of chloroquine-resistant Plasmodium falciparum Dd2 CRT expressed in Xenopus laevis oocytes assessed as reduction in [3H]-chloroquine uptake after 1.5 to 2 hrs
# Conditions: not given
row,SMILES,IC50 [µM]
1,CC(C)(C)NC(=O)[C@@H]1C[C@@H]2CCCC[C@@H]2CN1C[C@@H](O)[C@H](Cc1ccccc1)NC(=O)[C@H](CC(N)=O)NC(=O)c1ccc2ccccc2n1,13
2,Clc1ccc2c(Nc3ccc4c(c3)NCN(Cc3ccccc3)C4)ccnc2c1,228

# System: Plasmodium berghei
# Assay: Antiplasmodium activity against chloroquine-sensitive Plasmodium berghei ANKA infected in BALB/c mouse assessed as decrease in parasitemia administered as po until day 4 measured 24 hrs post last dose by Giemsa staining
# Assay type: functional
# Conditions: not given
# Outline: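 P. berghei ANKA in female 5-week-old BALB/c mice (19 g), infected ip with 2 × 10⁷ parasitized erythrocytes. Fresh aqueous stocks (100 mg/mL) diluted 1.5-fold to give 6−7 doses from 4.4 to 50 mg/kg, given once daily by oral gavage starting 4 h post-infection through day 4. Parasitemia read from Giemsa tail-blood smears 24 h after last dose. ED50 from four-parameter logistic fit.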
row,SMILES,ED50 [mg/kg]
1,Clc1ccc2c(Nc3ccc4c(c3)NCN(Cc3ccccc3)C4)ccnc2c1,15.7

# Species: Oryctolagus cuniculus
# Assay: Inhibition of rabbit kidney Na+/K+ ATPase hydrolytic activity assessed as inorganic phosphate production at 10 uM by malachite green staining-based colorimetric assay
# Conditions: not given
# Outline: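 Na⁺,K⁺-ATPase membrane fragments prepared from rabbit kidney outer medulla and used at about 1 μg/mL protein. Buffer: 25 mM MOPS pH 7.0, 100 mM NaCl, 20 mM KCl, 3 mM MgCl₂. Test agent at 10 μM, with ouabain as reference. Pi release measured by malachite green colorimetry.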
row,SMILES,inhibition
1,C[C@@H]1O[C@@H](O[C@H]2C[C@@H](O)[C@]3(CO)[C@H]4[C@H](O)C[C@]5(C)[C@@H](C6=CC(=O)OC6)CC[C@]5(O)[C@@H]4CC[C@]3(O)C2)[C@H](O)[C@H](O)[C@H]1O,Active
2,Clc1ccc2c(Nc3ccc4c(c3)NCN(Cc3ccccc3)C4)ccnc2c1,35%

# System: not listed separately
# Assay: Chemical stability in DMSO/D2O mixture solution at 25 degC by NMR analysis
# Assay type: physicochemical
# Conditions: not given
row,SMILES,Stability
1,Clc1ccc2c(Nc3ccc4c(c3)OCN(Cc3ccccc3)C4)ccnc2c1,Stable

# System: CYP3A4
# Assay: Metabolic stability in human liver microsomes assessed as compound ramining after 1 hr in presence of human recombinant CYP3A4
# Assay type: ADME, Microsome
# Conditions: in the assay text read “assessed” for “in human liver microsomes assessed”, read-out: Stability
# Outline: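 Substrate at 1 μM final (0.25% organic solvent) incubated 1 h at 37 °C with recombinant hCYP3A4 (20 pmol/mL), with or without NADPH regenerating system. Stopped with acetonitrile. Result is % remaining from MS peak area with NADPH relative to without. CV typically within 10%.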
row,SMILES,remaining at 1 h [%]
1,Clc1ccc2c(Nc3ccc4c(c3)NCN(Cc3ccccc3)C4)ccnc2c1,18

# System: Plasmodium falciparum
# Assay: Resistant index, ratio of IC50 for chloroquine-resistant Plasmodium falciparum W2 to IC50 for chloroquine-sensitive Plasmodium falciparum D10
# Assay type: functional
# Conditions: not given
row,SMILES,Ratio IC50
1,Clc1ccc2c(Nc3ccc4c(c3)OCN(Cc3ccccc3)C4)ccnc2c1,0.8
2,CCN(CC)Cc1cc(Nc2ccnc3cc(Cl)ccc23)ccc1O.Cl,0.7
